The results in this text go back to ChEMBL document CHEMBL2046356, “Synthesis and evaluation of a set of para-substituted 4-phenylpiperidines and 4-phenylpiperazines as monoamine oxidase (MAO) inhibitors” (J Med Chem, 2012).

The Ki is a dissociation constant, usually derived from enzyme kinetics or from competition with a known ligand.

SMILES strings stand for the structures. The source made the active and inactive calls. No cut-off for these calls is given here.

The target in assay [1] is T1, Amine oxidase [flavin-containing] B (Rattus norvegicus, UniProt P19643).
T1 sequence (P19643 whole entry): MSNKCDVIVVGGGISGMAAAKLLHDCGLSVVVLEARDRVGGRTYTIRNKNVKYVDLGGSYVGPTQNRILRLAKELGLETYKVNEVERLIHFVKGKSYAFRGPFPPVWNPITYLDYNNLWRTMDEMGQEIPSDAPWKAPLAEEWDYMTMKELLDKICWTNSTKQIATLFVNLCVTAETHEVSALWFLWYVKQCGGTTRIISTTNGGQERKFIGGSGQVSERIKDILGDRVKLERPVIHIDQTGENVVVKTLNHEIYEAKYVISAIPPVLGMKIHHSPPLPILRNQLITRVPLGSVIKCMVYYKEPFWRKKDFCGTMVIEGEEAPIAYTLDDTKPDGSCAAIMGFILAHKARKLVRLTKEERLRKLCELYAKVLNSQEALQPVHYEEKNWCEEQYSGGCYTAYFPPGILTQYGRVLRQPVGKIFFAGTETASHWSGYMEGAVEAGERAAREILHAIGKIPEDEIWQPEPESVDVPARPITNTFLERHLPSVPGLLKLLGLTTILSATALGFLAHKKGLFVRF
The assay can be described thus: Displacement of [3H]-Ro 16-6491 from MAO-B receptor in rat cerebral cortex. It is filed as tissue-based. Background: In a radioligand displacement assay an active substance lowers the binding of a labelled ligand.

The target of assay [2] is T2, Amine oxidase [flavin-containing] A (Rattus norvegicus, UniProt P21396).
T2 sequence (P21396 whole entry): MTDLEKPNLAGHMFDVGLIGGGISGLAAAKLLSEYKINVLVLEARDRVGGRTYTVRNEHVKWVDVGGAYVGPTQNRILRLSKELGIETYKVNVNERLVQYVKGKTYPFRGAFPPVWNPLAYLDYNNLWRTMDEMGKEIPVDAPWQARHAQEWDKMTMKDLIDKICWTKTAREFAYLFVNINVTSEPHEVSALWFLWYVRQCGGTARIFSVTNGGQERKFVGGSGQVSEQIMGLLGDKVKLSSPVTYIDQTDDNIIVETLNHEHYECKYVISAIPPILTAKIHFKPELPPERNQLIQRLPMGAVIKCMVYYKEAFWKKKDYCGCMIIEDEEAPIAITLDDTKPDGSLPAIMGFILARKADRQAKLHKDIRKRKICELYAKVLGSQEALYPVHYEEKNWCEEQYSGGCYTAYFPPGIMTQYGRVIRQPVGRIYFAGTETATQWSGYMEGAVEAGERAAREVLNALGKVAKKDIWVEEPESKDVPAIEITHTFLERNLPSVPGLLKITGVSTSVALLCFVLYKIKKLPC
The assay can be described thus: Displacement of [3H]-Ro 41-1049 from MAO-A receptor in rat cerebral cortex. It counts as tissue-based.

The test system of assay [3] is Rattus norvegicus. The assay is described as follows: Increase in 3-MT level in Sprague-Dawley rat striatum at 100 umol/kg, sc measured after 1 hr compound administration. It counts as functional. Put shortly: (§1)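 Compounds were given to freely moving rats. Brain tissue was taken post-mortem, and striatal levels of each monoamine and its metabolites were quantified.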

For assay [4], the system named is Rattus norvegicus. The assay can be described thus: Decrease in DOPAC level in Sprague-Dawley rat striatum at 100 umol/kg, sc measured after 1 hr compound administration. It counts as functional. Details: scale not given: the % may be the effect or the level left. In short, it runs like this: as §1
Assay [5] relates to Rattus norvegicus. The assay can be described thus: Decrease in DOPAC level in Sprague-Dawley rat striatum at 37 umol/kg, sc measured after 1 hr compound administration. It is filed as functional. More on the design: scale not given: the % may be the effect or the level left. In short, it runs like this:
(§2)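 Unrestrained rats were dosed, and post-mortem striatal brain tissue was then analysed. Each monoamine and its metabolites (DOPAC, 3-MT) were quantified in the tissue.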

The test system of assay [6] is Rattus norvegicus. The assay is described as follows: Increase in 3-MT level in Sprague-Dawley rat striatum at 37 umol/kg, sc measured after 1 hr compound administration. It counts as functional. Put shortly: as §2
Assay [7] has as its system Rattus norvegicus. The assay can be described thus: Decrease in DOPAC level in Sprague-Dawley rat striatum at 53 umol/kg, sc measured after 1 hr compound administration. It is filed as functional. More on the design: scale not given: the % may be the effect or the level left. In short, it runs like this:
as §1

For assay [8], the system named is Rattus norvegicus. The assay is described as follows: Increase in 3-MT level in Sprague-Dawley rat striatum at 5.3 umol/kg, sc measured after 1 hr compound administration. It is filed as functional. Put shortly: as §1
In assay [9] the test system is Rattus norvegicus. The assay can be described thus: Increase in 3-MT level in Sprague-Dawley rat striatum at 53 umol/kg, sc measured after 1 hr compound administration. It is filed as functional. Put shortly:
as §1

For assay [10], the system named is Rattus norvegicus. The assay can be described thus: Decrease in DOPAC level in Sprague-Dawley rat striatum at 5.3 umol/kg, sc measured after 1 hr compound administration. It counts as functional. More on the design: scale not given: the % may be the effect or the level left. In short, it runs like this:
as §1

Assay [11] relates to Rattus norvegicus. The assay is described as follows: Increase in 3-MT level in Sprague-Dawley rat brain at 50 umol/kg, sc measured by microdialysis. It is filed as functional, organism-based.
Assay [12] concerns Rattus norvegicus. The assay is described as follows: Decrease in homovanillic acid level in Sprague-Dawley rat brain at 50 umol/kg, sc measured by microdialysis. It is filed as functional, organism-based.
Assay [13] relates to Rattus norvegicus. The assay can be described thus: Decrease in DOPAC level in Sprague-Dawley rat brain at 50 umol/kg, sc measured by microdialysis. It is filed as functional, organism-based.

In the case of `CCCN1CCC(c2ccc(N3CCOCC3)cc2)CC1`, the Ki was 12.9 µM in assay [1] and 1.2 µM in [2]. In addition, the Activity in assay [3] was 160%; in assay [4] it was 38%.
Turning to `CCCN1CCN(c2ccccc2)CC1`, in assay [2], affinity was put at a Ki of 46.8 µM. Also, the results for the Activity in assay [3] and in assay [4] were 100% and 180%, respectively.
Turning to `O=C(NCCN1CCOCC1)c1ccc(Cl)cc1` [MOCLOBEMIDE], the Activity is 18% in [5] and 400% in [6]. Further, the Ki in [1] is greater than 100 µM.
Regarding `CCCN1CCC(c2ccc(C#N)cc2)CC1`, the inhibition constant Ki in [1] is 589 µM; in [2], 93.3 µM. Moreover, the values for the Activity in assay [3] and in assay [4] were 115% and 105%, respectively.
`CCCN1CCC(c2ccc(OC)cc2)CC1`: the values for the Ki in assay [1] and in assay [2] were 219 µM and 0.24 µM, respectively. For the same molecule, the Activity in assay [3] is on record as 260%; in assay [4], 22%.
For the molecule `CCCN1CCN(c2ccc(OC)cc2)CC1`, the Ki in assay [1] was 589 µM; in assay [2], 1.41 µM. In addition, the results for the Activity in [3] and in assay [4] were 135% and 71%, respectively.
For the molecule `CCCN1CCN(c2ccc(OS(=O)(=O)C(F)(F)F)cc2)CC1`, the Ki in [1] was 0.0331 µM; in assay [2], 17 µM. In addition, the Activity in [3] is 120%; in assay [4] it was 121%.
The like results for `CCCN1CCC(c2ccc(Cl)cc2)CC1` were, in that order, 38 µM, 1.51 µM, 130% and 68%.
`CCCN1CCC(c2ccccc2)CC1`: the Ki in assay [2] is 9.77 µM. Further, the values for the Activity in assay [3] and in assay [4] were 100% and 130%, respectively.
Take `C#CCN(C)[C@H](C)Cc1ccccc1` [SELEGILINE]: the Activity in assay [7] is 37%; in assay [8] it was 110%; in assay [9] it was 145%; in [10], 83%.
On to `CCCCOc1ccc(C2CCN(CCC)CC2)cc1`, for which the Ki in assay [1] is 1.58 µM; in assay [2], 0.372 µM. Moreover, the result in assay [11], in assay [12] and in assay [13] was Active. Moreover, the figures for the Activity in [3] and in [4] were 150% and 40%, respectively.
For `CCCN1CCC(c2ccc(S(C)(=O)=O)cc2)CC1`, the Ki in assay [1] and in assay [2] was 589 µM each time. The Activity in assay [3] and in assay [4] was 100% throughout.
In the case of `CCCN1CCC(c2ccc(C(F)(F)F)cc2)CC1`, the Ki is 12.9 µM in assay [1] and 6.92 µM in assay [2]. Moreover, the Activity in assay [3] was found to be 100%; in assay [4], 86%.
